Experimental findings from ChEMBL document CHEMBL4321800, “Synthesis, Identification, and Structure-Activity Relationship Analysis of GATA4 and NKX2-5 Protein-Protein Interaction Modulators” (J Med Chem, 2019) are described below.

SMILES strings stand for the structures.

Common to all, as to type: cell-based
Data set [1] addresses Transcription factor GATA-4 (Mus musculus) (UniProt Q08369). Kind of data set: Modulation of mouse GATA4 expressed in Chlorocebus aethiops COS1 cells harboring NP-112 reporter gene assessed as BNP promoter-driven transcriptional activity at 10 uM after 24 hrs by luciferase reporter gene assay relative to control. An outline of the steps: (§1)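 GATA reporter assay: COS-1 cells (14 000/well, overnight) transfected 6 h serum/antibiotic-free with NP-112 reporter (tandem GATA sites plus rat BNP minimal promoter, 100 ng/well) and pMT2-GATA4 (25 ng/well), Fugene 6 1:3. Treated 24 h with compound or 0.1% DMSO. Luminescence read; triplicates, Grubbs outliers removed, % of control.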

Data set [2] concerns the target Homeobox protein Nkx-2.5 (Mus musculus) (UniProt P42582). In words: Modulation of mouse NKX2-5 expressed in Chlorocebus aethiops COS1 cells harboring 3xHA reporter gene assessed as protein-induced transcriptional activity at 10 uM after 24 hrs by luciferase reporter gene assay relative to control. An outline of the steps:
(§2)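 COS-1 cells seeded 14 000/well and grown overnight. Transfection for 6 h in serum- and antibiotic-free medium with pGL3-3xHA reporter (100 ng/well) and pMT2-NKX2-5 (25 ng/well), Fugene 6 1:3. Compound or 0.1% DMSO vehicle for 24 h, then luciferase luminescence. Triplicate wells with Grubbs outlier removal, % of control.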
In general terms: In a reporter assay the amount or activity of a reporter protein is the signal.

The subject of a further data set is COS-1. Kind of data set: Induction of necrosis in Chlorocebus aethiops COS1 cells assessed as LDH release at 1 to 30 uM after 24 hrs by LDH assay relative to control. Conditions: cos-1, 24 h. An outline of the steps: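 COS-1 cells in DMEM with 10% FBS at 37 °C, 5% CO₂, plated 10 000/well and exposed next day to 1–30 μM for 24 h. Medium samples mixed with NAD, iodonitrotetrazolium, lactate and phenazine methosulfate in 0.2 M Tris-HCl pH 8.2, 30 min at room temperature. Stopped with acetic acid, A490 read and normalized to maximal and spontaneous release.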
For orientation: Release of lactate dehydrogenase indicates damage to the cell membrane.

For data set [3], the target named is T1, GATA4/NKX2-5 (Mus musculus) (UniProt Q08369+P42582). In words: Modulation of mouse GATA4/mouse NKX2-5 protein-protein interaction expressed in Chlorocebus aethiops COS1 cells harboring 3xHA reporter gene assessed as transcriptional synergy at 10 uM after 24 hrs by luciferase reporter gene assay relative to control. An outline of the steps:
(§3)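 COS-1 cells seeded 14 000/well, grown overnight, then transfected for 6 h in serum- and antibiotic-free medium with pGL3-3xHA reporter (three NKX2-5 sites, 100 ng/well) plus pMT2-GATA4 and pMT2-NKX2-5 (total 50 ng/well), Fugene 6 at 1:3 DNA/reagent. Compound or 0.1% DMSO vehicle for 24 h, then luminescence read. Triplicates, Grubbs outliers removed, expressed as % of control.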

For data set [4], the target named is Homeobox protein Nkx-2.5 (Mus musculus) (UniProt P42582). Kind of data set: Enhancement of mouse NKX2-5 expressed in Chlorocebus aethiops COS1 cells harboring 3xHA reporter gene assessed as protein-induced transcriptional activity at 10 uM after 24 hrs by luciferase reporter gene assay relative to control. An outline of the steps:
as §2

Data set [5] deals with Transcription factor GATA-4 (Mus musculus) (UniProt Q08369). Kind of data set: Enhancement of mouse GATA4 expressed in Chlorocebus aethiops COS1 cells harboring NP-112 reporter gene assessed as BNP promoter-driven transcriptional activity at 10 uM after 24 hrs by luciferase reporter gene assay relative to control. An outline of the steps:
as §1

Data set [6] concerns the target T1, GATA4/NKX2-5 (Mus musculus). In words: Enhancement of mouse GATA4/mouse NKX2-5 protein-protein interaction expressed in Chlorocebus aethiops COS1 cells harboring 3xHA reporter gene assessed as transcriptional synergy at 10 uM after 24 hrs by luciferase reporter gene assay relative to control. An outline of the steps: as §3
Data set [7] addresses Homeobox protein Nkx-2.5 (Mus musculus) (UniProt P42582). In words: Inhibition of mouse NKX2-5 expressed in Chlorocebus aethiops COS1 cells harboring 3xHA reporter gene assessed as protein-induced transcriptional activity at 10 uM after 24 hrs by luciferase reporter gene assay relative to control. Further details: scale not given: the % may be the effect or the level left. An outline of the steps:
as §2

Data set [8] has as its target Transcription factor GATA-4 (Mus musculus) (UniProt Q08369). Kind of data set: Inhibition of mouse GATA4 expressed in Chlorocebus aethiops COS1 cells harboring NP-112 reporter gene assessed as BNP promoter-driven transcriptional activity at 10 uM after 24 hrs by luciferase reporter gene assay relative to control. Set-up: scale not given: the % may be the effect or the level left. An outline of the steps: as §1

For data set [9], the target named is T1, GATA4/NKX2-5 (Mus musculus). In words: Inhibition of mouse GATA4/mouse NKX2-5 protein-protein interaction expressed in Chlorocebus aethiops COS1 cells harboring 3xHA reporter gene assessed as transcriptional synergy at 10 uM after 24 hrs by luciferase reporter gene assay relative to control. Further details: scale not given: the % may be the effect or the level left. An outline of the steps: as §3

Transcription factor GATA-4 (Mus musculus), sequence (Q08369 whole entry): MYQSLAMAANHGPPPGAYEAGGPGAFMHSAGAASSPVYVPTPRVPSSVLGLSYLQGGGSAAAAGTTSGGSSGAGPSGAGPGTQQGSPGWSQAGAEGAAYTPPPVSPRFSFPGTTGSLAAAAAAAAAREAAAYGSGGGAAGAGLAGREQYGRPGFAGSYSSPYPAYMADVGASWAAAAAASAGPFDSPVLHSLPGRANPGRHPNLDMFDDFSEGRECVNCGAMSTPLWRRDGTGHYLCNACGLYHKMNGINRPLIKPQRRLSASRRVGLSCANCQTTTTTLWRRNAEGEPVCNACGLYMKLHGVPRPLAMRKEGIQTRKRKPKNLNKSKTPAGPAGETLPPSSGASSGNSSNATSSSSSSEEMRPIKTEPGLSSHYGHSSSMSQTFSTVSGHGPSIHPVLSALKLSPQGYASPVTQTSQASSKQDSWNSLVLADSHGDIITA
Homeobox protein Nkx-2.5 (Mus musculus), sequence (P42582 whole entry): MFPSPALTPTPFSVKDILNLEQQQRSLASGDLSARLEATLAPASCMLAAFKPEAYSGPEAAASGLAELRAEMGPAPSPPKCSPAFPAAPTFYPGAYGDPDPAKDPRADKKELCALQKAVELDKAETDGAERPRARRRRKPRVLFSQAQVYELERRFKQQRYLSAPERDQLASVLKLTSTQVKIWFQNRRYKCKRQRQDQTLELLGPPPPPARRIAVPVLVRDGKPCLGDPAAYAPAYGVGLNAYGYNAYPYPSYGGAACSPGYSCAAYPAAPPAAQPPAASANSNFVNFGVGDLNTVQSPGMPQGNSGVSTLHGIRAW

In the case of `CCN(CC)c1ccc(NC(=O)c2c(-c3ccncc3)noc2C)cc1`, the Activity in [1] was 79%; in [2], 61%; with COS-1 it was below 8%; in data set [3] it was 61%.

With `CCN(CC)c1ccc(NC(=O)c2cn(C)cc2-c2cc(C)on2)cc1`, the Activity in [4], in data set [1] and in data set [3] was 110% throughout.

Regarding `CN(C)c1ccc(/N=C/c2c[nH]nc2-c2ccc(F)cc2)cc1`, the Activity in data set [5] amounted to 120%; in data set [4] it was 140%.

Consider `CCN(CC)c1ccc(CNc2c(-c3ccccc3)noc2C)cc1`, for which the Activity in data set [1] was 77%; in data set [2] it was 89%; in the data set with COS-1 it was below 8%; in data set [3], 91%.

Consider `CCN(CC)c1ccc(NC(=O)c2csc3nnsc23)cc1`, for which the Activity in [6] was 130%.

In the case of `Cc1onc(-c2ccccc2)c1C(=O)N(C)c1ccc(C(=O)O)cc1`, the Activity in data set [6] is 130%.

Regarding `CCN(CC)c1ccc(NC(=O)c2cnoc2-c2ccccc2)cc1`, the Activity in data set [1] was 62%; in [2] it was 50%; in the data set on COS-1, below 8%; in data set [3] it was 47%.

As to `CCN(c1ccc(NC(=O)c2c(-c3ccccc3)noc2C)cc1)C(C)C`, the Activity in data set [7] was 34%; in data set [1] it was 75%; with COS-1 it was below 8%; in data set [3] it was 41%.

As to `CCN(CC)c1ccc(NC(=O)c2c(-c3ccc(F)cc3)noc2C)cc1`, the Activity is 79% in [1], 47% in data set [2], below 8% in the data set with COS-1 and 44% in data set [3].

As to `CCC(OC)c1ccc(OCc2c(-c3ccccc3)noc2C)cc1` (racemic), the Activity in data set [1] is 78%; in data set [2], 67%; with COS-1, below 8%; in data set [3] it was 43%.

`Cc1onc(-c2ccccc2)c1C(=O)Nc1ccc(C(=O)OCCC#N)cc1`: the Activity in data set [4] worked out at 130%.

For `Cc1onc(-c2ccccc2)c1C(=O)Nc1ccc(C(=O)OCCCCC#N)cc1`, the Activity in data set [4] was 150%; in data set [1] it was 100%; in [3], 90%.

Consider `CCC(C)NC(=O)c1cc(-c2ccco2)on1` (stereo unspecified), for which the Activity in data set [6] was 140%.

For `CC(C)c1ccc(NC(=O)c2noc3c2CCc2sccc2-3)cc1`, the Activity in [5] is 120%; in data set [6], 130%.

On to `Cc1onc(-c2ccccc2)c1C(=O)Nc1ccc2oc(-c3ccccc3)cc(=O)c2c1`, for which the Activity in data set [1] is 66%; in [2], 53%; in the data set on COS-1, below 8%; in data set [3], 31%.

As to `Cc1onc(-c2ccccc2)c1NC(=O)c1ccc(N2CCN(C)CC2)cc1`, the Activity in data set [6] was 120%.

For the molecule `CCN(CC)c1ccc(NC(=O)c2c(-c3ccccc3)nnn2CCc2ccccc2)cc1`, the Activity in data set [7] is 34%; in data set [8], 38%; in the data set with COS-1 it was below 8%.

Consider `CCN(CC)c1ccc(-n2c(=O)c3c(C)onc3c3ccccc32)cc1`, for which the Activity in [4] was determined as 110%.

For `CCN(CC)c1ccc(NC(=O)c2cnc(SC)n2-c2ccc(F)cc2)cc1`, the Activity is 45% in [8], 65% in data set [2], below 8% with COS-1 and 52% in data set [3].

`Cc1onc(-c2ccccc2)c1C(=O)Nc1ccc(C#C[Si](C)(C)C)cc1`: the Activity in data set [1] was 93%; in data set [2], 75%; in the data set with COS-1 it was below 8%; in data set [3] it was 69%.

In the case of `CCN(CC)c1ccc(NC(=O)c2c(C)noc2-c2cc(C)on2)cc1`, the Activity in data set [1] was 100%; in data set [2], 84%; with COS-1, below 8%; in data set [3] it was 78%.

Take `CCN(CC)c1ccc(NC(=O)c2cnoc2C2CC2)cc1`: the Activity in [6] is 140%.

Turning to `CCN(CC)c1ccc(NC(=O)c2cc(C)oc2-c2cc(C)on2)cc1`, the Activity came out at 140% in data set [5], 110% in data set [2] and 100% in [3].

For the molecule `Cc1onc(-c2ccccc2)c1COc1ccc(C(=O)OCCCC#N)cc1`, the Activity in [1] was 71%; in data set [2], 52%; in data set [3] it was 52%.

Take `CCN(CC)c1ccc(NC(=O)c2csc([N+](=O)[O-])c2)cc1`: the Activity was 26% in [7]; 25% in data set [9]; 23% in data set [8]; below 8% in the data set on COS-1; 25% in data set [3].

Regarding `CCN(c1ccc(NC(=O)c2c(C)noc2-c2snnc2C)cc1)C(C)C`, in data set [9], the Activity was 19%.

As to `CCN(CC)c1ccc(CN(C(=O)C(F)(F)F)c2c(-c3ccccc3)noc2C)cc1`, the Activity in data set [1] was 72%; in data set [2], 71%; in the data set on COS-1, below 8%; in data set [3] it was 52%.

Consider `CCN(CC)c1ccc(NC(=O)c2snnc2-c2ccccc2)cc1`, for which the Activity in data set [1] is 52%; in [2] it was 49%; in the data set on COS-1, below 8%; in data set [3], 41%.

As to `CCN(CC)c1ccc(NC(=O)c2c(-c3ccsc3)noc2C)cc1`, the Activity is 71% in data set [1], 84% in data set [2], below 8% in the data set on COS-1 and 66% in [3].

Take `Cc1onc(-c2ccccc2)c1C(=O)Nc1ccc(C(=O)OCCCC#N)cc1`: the Activity in data set [5] came to 110%; in [2], 97%; in [3], 98%.

Regarding `CCN(CC)c1ccc(NC(=O)c2c(-c3coc(C)n3)noc2C)cc1`, the Activity in [1] amounted to 110%; in [2], 86%; in [3] it was 100%.

On to `CC(=O)c1ccc(NC(=O)c2cc(-c3ccco3)on2)cc1`, for which, in data set [6], the Activity was 130%.

For the molecule `Cc1onc(-c2ccccc2)c1C(=O)Nc1nc(C(C)(C)C)cs1`, the figures for the Activity in [1], in [2] and in data set [3] were 110%, 96% and 110%, respectively.

For `C#CC[N+](CC)(CC)c1ccc(NC(=O)c2c(-c3ccccc3)noc2C)cc1`, the Activity in data set [4] was determined as 120%.

On to `CCN(CC)c1ccc(NC(=O)c2cn(C)nc2-c2cc(C)on2)cc1`, for which the figures for the Activity in [5], in data set [2] and in data set [3] were 130%, 93% and 99%, respectively.

Turning to `CCN(CC)c1ccc(NC(=O)c2c(-c3ccoc3)noc2C)cc1`, the Activity in [1] came out at 99%; in data set [2] it was 110%; in data set [3] it was 110%.

`CCN(CC)c1ccc(NC(=O)c2cc(C)sc2-c2cc(C)on2)cc1`: the Activity was determined as 97% in data set [1], 96% in [2] and 85% in data set [3].

As to `CCN(CC)c1ccc(N(C)C(=O)c2c(-c3ccccc3)noc2C)cc1`, the Activity in data set [1] turned out to be 99%; in data set [2], 100%; in [3] it was 97%.

With `Cc1onc(-c2ccccc2)c1COc1ccc(C(=O)O)cc1`, in data set [6], the Activity was determined as 120%.

Regarding `C=CCN(Cc1ccc(N(CC)CC)cc1)c1c(-c2ccccc2)noc1C`, the Activity was 80% in [1], 73% in [2], below 8% in the data set with COS-1 and 53% in data set [3].

`CCN(c1ccc(NC(=O)c2c(C)noc2-c2cc(C)on2)cc1)C(C)C`: the Activity in data set [5] was 120%.

As to `Cc1onc(-c2ccccc2)c1C(=O)Nc1ccc(-c2ccccc2)cc1`, the Activity in data set [1] turned out to be 110%; in data set [2], 97%; in data set [3], 110%.
